# Experimental data of several laboratories.
# Compare with care: the assays were run in different laboratories.
SMILES,organism,assay,system,conditions,endpoint,result
O=[N+]([O-])c1ccc(C2=[N+]([O-])c3ccccc3N3CCN=C23)cc1,Bacteroides fragilis,microbial growth,,,MIC50,≤ 0.06 µg/mL
CCCCCOc1ccc(-c2cc(-c3ccc(C(=O)N[C@H]4C[C@@H](O)[C@@H](O)NC(=O)[C@@H]5[C@@H](O)[C@@H](C)CN5C(=O)[C@H]([C@H](O)CC(N)=O)NC(=O)[C@H]([C@H](O)[C@@H](O)c5ccc(O)c(OS(=O)(=O)O)c5)NC(=O)[C@@H]5C[C@@H](O)CN5C(=O)[C@H]([C@@H](C)O)NC4=O)cc3)no2)cc1,Lodderomyces parapsilosis,microbial growth,,,MIC90,4 µg/mL
Nc1ccn(C[C@@H](CO)OCP(=O)(O)O)c(=O)n1,Human alphaherpesvirus 1,cytopathic effect,HEL,,EC50,2000 nM
Nc1nc2c(ncn2COCCO)c(=O)[nH]1,Human alphaherpesvirus 1,cytopathic effect,HEL,,EC50,200 nM
OC(Cn1cncn1)(Cn1cncn1)c1ccc(F)cc1F,Aspergillus niger,microbial killing,,,MFC,40 µM
Cc1ncc([N+](=O)[O-])n1CCO,Bacteroides fragilis,microbial growth,,,MIC50,0.5 µg/mL
Cn1cnc2nc(NCc3ccc(Cl)c(Cl)c3)[nH]c(=O)c21,Bacteroides fragilis,"microbial growth, agar dilution",,48 h,MIC,> 32 µg/mL
O=c1[nH]c(=O)n([C@H]2C[C@H](O)[C@@H](CO)O2)cc1/C=C/Br,Human alphaherpesvirus 1,cytopathic effect,HEL,,EC50,2000 nM
CC[C@H](C)C[C@H](C)CCCCCCCCC(=O)N[C@H]1C[C@@H](O)[C@@H](NCCN)NC(=O)[C@@H]2[C@@H](O)CCN2C(=O)[C@H]([C@H](O)CCN)NC(=O)[C@H]([C@H](O)[C@@H](O)c2ccc(O)cc2)NC(=O)[C@@H]2C[C@@H](O)CN2C(=O)[C@H]([C@@H](C)O)NC1=O,Lodderomyces parapsilosis,"microbial growth, broth dilution",ATCC22019,,MIC,0.5 µg/mL
O=C(NCc1ccc2c(c1)OCO2)c1ccc(Br)cc1F,Aspergillus brasiliensis,microbial growth,ATCC16404,72 h,MIC,> 200 µM
CC(C)[C@H](N)C(=O)OCCCCCn1cnc2nc(NCc3ccc(Cl)c(Cl)c3)[nH]c(=O)c21,Bacteroides fragilis,"microbial growth, agar dilution",,48 h,MIC,> 32 µg/mL
CCOC(=O)c1ccccc1S(=O)(=O)NC(=O)Nc1nc(Cl)cc(OC)n1,Lodderomyces parapsilosis,"microbial growth, broth dilution",,24 h,MIC50,1.1 µM
